Measurements reported in ChEMBL document CHEMBL4477235, “Evolution of a Novel, Orally Bioavailable Series of PI3Kδ Inhibitors from an Inhaled Lead for the Treatment of Respiratory Disease” (J Med Chem, 2016).
“And” between values parts separate entries of the source, which are not always exact repeats. Identical values can stand only once.

How the values were obtained:
[1] = molecular target: T1, Phosphatidylinositol 4,5-bisphosphate 3-kinase catalytic subunit delta isoform (Homo sapiens, UniProt O00329)
T1 sequence (O00329 whole entry): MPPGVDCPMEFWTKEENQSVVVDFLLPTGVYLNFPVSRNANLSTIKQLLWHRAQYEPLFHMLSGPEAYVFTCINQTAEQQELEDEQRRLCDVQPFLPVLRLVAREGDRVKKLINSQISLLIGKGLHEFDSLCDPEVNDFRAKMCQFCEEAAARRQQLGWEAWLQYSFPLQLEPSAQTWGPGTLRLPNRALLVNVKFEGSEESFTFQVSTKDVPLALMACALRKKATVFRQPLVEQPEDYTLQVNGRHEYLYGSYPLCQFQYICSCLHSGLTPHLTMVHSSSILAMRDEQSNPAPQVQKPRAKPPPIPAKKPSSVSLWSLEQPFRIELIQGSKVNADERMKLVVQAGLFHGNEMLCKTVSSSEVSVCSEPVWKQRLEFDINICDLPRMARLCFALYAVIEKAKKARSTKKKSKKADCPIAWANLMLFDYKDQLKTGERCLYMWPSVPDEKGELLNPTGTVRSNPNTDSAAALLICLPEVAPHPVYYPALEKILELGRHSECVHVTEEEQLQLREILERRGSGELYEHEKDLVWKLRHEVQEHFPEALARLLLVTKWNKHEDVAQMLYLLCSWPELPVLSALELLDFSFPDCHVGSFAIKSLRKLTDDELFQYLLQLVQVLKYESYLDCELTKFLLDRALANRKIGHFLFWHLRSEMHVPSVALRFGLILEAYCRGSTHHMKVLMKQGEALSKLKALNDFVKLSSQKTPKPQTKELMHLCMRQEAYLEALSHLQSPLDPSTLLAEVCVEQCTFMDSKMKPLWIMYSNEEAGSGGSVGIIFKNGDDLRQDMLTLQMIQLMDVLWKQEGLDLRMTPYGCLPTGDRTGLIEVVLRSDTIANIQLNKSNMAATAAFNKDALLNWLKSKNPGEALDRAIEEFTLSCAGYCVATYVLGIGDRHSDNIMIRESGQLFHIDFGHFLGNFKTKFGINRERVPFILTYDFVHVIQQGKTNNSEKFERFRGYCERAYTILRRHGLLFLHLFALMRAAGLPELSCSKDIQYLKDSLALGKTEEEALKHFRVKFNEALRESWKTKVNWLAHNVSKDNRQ

[2] = Drug uptake in blood of Brown Norway rat acute OVA model of TH2-driven lung inflammation at 3 mg/kg, po pretreated for 30 mins followed by OVA challenge measured 1 hr post dose; format: ADME, organism-based; conditions: read-out: Drug uptake
Procedure, shortened: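 Sensitized Brown Norway rats given oral compound 30 min before intratracheal OVA challenge. Blood concentration taken 1 h after dosing, i.e. 30 min after challenge.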

[3] = molecular target: Glycogen synthase kinase-3 beta (Homo sapiens, UniProt P49841); assay: Inhibition of GSK3beta (unknown origin)
[4] = Half life in Brown Norway rat acute OVA model of TH2-driven lung inflammation at 3 mg/kg, po pretreated for 30 mins followed by OVA challenge; format: ADME, organism-based; conditions: in vivo
[5] = molecular target: Tyrosine-protein kinase JAK2 (Homo sapiens, UniProt O60674); assay: Inhibition of JAK2 (unknown origin)
Sphingosine kinase 2 = Sphingosine kinase 2 (Homo sapiens, UniProt Q9NRA0); assay: Inhibition of SPHK2 (unknown origin)
[6] = AUC(infinity) in Sprague-Dawley rat at 3 mg/kg, po measured up to 7 hrs by LC-MS/MS analysis; format: ADME, organism-based; parameters: dose 3 mg/kg, time infinity, route oral; conditions: in vivo, 7 h
Procedure, shortened: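 Male Sprague Dawley rats (n = 2/route), oral dose in DMSO/PEG200/water (5:45:50 v/v/v) at 6 mL/kg. Serial tail-vein bleeds over 0–7 h. Parent compound quantified by LC–MS/MS. Parameters from noncompartmental analysis.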

[7] = molecular target: DNA-dependent protein kinase catalytic subunit (Homo sapiens) (UniProt P78527); assay: Inhibition of DNA-PK (unknown origin)
[8] = molecular target: Phosphatidylinositol 4-kinase beta (Homo sapiens, UniProt Q9UBF8); assay: Inhibition of PIK4B (unknown origin)
[9] = molecular target: Phosphatidylinositol 4-kinase alpha (Homo sapiens, UniProt P42356); assay: Inhibition of PIK4A (unknown origin)
[10] = molecular target: Phosphatidylinositol 5-phosphate 4-kinase type-2 alpha (Homo sapiens, UniProt P48426); assay: Inhibition of PIP4K2A (unknown origin)
[11] = molecular target: Mitogen-activated protein kinase kinase kinase 5 (Homo sapiens, UniProt Q99683); assay: Inhibition of ASK1 (unknown origin)
[12] = molecular target: 3',5'-cyclic-AMP phosphodiesterase 4B (Homo sapiens, UniProt Q07343); assay: Inhibition of PDE4B (unknown origin)
[13] = molecular target: Tyrosine-protein kinase SYK (Homo sapiens, UniProt P43405); assay: Inhibition of SYK (unknown origin)
[14] = molecular target: Mitogen-activated protein kinase 14 (Homo sapiens, UniProt Q16539); assay: Inhibition of P38alpha (unknown origin)
[15] = molecular target: Tyrosine-protein kinase ITK/TSK (Homo sapiens, UniProt Q08881); assay: Inhibition of ITK (unknown origin)
Sphingosine kinase 1 = Sphingosine kinase 1 (Homo sapiens, UniProt Q9NYA1); assay: Inhibition of SPHK1 (unknown origin)
[16] = molecular target: Tyrosine-protein kinase BTK (Homo sapiens, UniProt Q06187); assay: Inhibition of BTK (unknown origin)
[17] = Half life in Brown Norway rat acute OVA model of TH2-driven lung inflammation at 9 mg/kg, po pretreated for 30 mins followed by OVA challenge; format: ADME, organism-based; conditions: in vivo
[18] = molecular target: T1, Phosphatidylinositol 4,5-bisphosphate 3-kinase catalytic subunit delta isoform; remark: listed apart in the source
[19] = molecular target: Tyrosine-protein kinase Lck (Homo sapiens, UniProt P06239); assay: Inhibition of LCK (unknown origin)
[20] = molecular target: Serine/threonine-protein kinase mTOR (Homo sapiens, UniProt P42345); assay: Inhibition of FRAP1 (unknown origin)
[21] = molecular target: Rho-associated protein kinase 1 (Homo sapiens, UniProt Q13464); assay: Inhibition of ROCK1 (unknown origin)
Choline kinase alpha = Choline kinase alpha (Homo sapiens, UniProt P35790); assay: Inhibition of choline kinase alpha (unknown origin)
[22] = Fraction unbound in Wistar Han rat at 1 mg/kg after 1 hr by HPLC analysis; format: ADME, organism-based; conditions: in vivo
Procedure, shortened: (§1)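 Unbound concentration at 1 h post-dose estimated by an internal algorithm from binding to HPLC columns coated with HSA and α-glycoprotein.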

[23] = molecular target: Phosphatidylinositol 4-phosphate 3-kinase C2 domain-containing subunit beta (Homo sapiens, UniProt O00750); assay: Inhibition of PIK3C2B (unknown origin)
[24] = molecular target: Tyrosine-protein kinase JAK3 (Homo sapiens, UniProt P52333); assay: Inhibition of JAK3 (unknown origin)
[25] = Fraction unbound in Brown Norway rat acute OVA model of TH2-driven lung inflammation at 9 mg/kg, po pretreated for 30 mins followed by OVA challenge measured 1 hr post dose by HPLC analysis; format: ADME, organism-based; conditions: in vivo
Procedure, shortened: as §1

Sequence of Sphingosine kinase 1 (Q9NYA1 whole entry): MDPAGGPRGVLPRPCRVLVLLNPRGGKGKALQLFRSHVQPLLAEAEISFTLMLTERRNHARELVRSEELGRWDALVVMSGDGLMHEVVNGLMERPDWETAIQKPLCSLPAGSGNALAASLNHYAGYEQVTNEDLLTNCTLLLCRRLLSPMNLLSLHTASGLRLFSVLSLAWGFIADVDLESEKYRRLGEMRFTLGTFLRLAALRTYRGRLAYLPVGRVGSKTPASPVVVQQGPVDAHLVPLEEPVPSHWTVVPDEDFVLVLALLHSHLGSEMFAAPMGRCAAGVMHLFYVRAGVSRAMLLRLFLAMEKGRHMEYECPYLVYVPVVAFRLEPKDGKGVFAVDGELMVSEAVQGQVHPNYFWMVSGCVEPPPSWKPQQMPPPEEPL
Sequence of Mitogen-activated protein kinase 14 (Q16539 whole entry): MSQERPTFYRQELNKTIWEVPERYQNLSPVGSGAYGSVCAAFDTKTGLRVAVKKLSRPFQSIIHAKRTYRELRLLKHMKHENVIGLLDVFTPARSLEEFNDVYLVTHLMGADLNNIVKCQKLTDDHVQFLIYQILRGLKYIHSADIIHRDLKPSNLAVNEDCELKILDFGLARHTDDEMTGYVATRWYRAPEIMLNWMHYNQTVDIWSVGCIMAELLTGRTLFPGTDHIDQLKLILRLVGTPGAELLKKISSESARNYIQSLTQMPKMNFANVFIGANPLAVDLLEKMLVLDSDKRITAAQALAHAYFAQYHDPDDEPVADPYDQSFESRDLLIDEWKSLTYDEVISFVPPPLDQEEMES
Sequence of 3',5'-cyclic-AMP phosphodiesterase 4B (Q07343 whole entry): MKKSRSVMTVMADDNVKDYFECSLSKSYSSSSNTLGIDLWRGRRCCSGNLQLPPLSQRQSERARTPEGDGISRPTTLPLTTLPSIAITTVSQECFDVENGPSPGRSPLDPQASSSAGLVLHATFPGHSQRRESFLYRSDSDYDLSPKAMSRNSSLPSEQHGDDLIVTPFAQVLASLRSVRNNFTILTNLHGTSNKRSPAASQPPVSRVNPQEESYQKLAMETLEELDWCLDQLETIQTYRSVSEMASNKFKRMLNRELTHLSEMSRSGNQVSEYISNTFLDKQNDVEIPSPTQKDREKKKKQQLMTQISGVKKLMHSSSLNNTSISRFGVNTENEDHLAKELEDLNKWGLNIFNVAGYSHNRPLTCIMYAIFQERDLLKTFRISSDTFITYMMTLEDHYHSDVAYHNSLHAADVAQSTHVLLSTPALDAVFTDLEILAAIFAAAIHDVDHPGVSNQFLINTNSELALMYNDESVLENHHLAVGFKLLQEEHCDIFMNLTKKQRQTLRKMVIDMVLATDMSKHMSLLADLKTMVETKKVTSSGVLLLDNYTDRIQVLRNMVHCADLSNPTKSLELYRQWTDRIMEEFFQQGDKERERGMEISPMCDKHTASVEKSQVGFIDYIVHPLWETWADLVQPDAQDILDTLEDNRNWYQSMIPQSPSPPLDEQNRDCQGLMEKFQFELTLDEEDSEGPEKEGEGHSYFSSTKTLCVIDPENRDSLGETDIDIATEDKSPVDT
Sequence of Sphingosine kinase 2 (Q9NRA0 whole entry): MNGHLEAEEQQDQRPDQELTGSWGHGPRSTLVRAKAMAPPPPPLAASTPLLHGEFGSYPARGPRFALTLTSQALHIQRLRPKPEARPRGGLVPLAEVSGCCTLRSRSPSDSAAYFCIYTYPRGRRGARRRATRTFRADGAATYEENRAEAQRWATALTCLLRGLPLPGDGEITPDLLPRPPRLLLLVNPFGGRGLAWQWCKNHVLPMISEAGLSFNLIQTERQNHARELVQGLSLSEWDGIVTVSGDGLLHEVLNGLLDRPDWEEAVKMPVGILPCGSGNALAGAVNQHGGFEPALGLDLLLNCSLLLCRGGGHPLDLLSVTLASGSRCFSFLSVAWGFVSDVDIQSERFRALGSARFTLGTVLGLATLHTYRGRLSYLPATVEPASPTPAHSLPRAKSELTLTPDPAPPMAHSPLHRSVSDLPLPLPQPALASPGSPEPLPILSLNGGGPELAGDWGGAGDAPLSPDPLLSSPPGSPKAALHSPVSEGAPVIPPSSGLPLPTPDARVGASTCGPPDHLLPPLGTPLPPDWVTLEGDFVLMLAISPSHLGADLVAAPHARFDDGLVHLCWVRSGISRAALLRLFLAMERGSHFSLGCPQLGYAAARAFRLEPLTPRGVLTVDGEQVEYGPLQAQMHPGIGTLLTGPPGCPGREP
Sequence of Rho-associated protein kinase 1 (Q13464 whole entry): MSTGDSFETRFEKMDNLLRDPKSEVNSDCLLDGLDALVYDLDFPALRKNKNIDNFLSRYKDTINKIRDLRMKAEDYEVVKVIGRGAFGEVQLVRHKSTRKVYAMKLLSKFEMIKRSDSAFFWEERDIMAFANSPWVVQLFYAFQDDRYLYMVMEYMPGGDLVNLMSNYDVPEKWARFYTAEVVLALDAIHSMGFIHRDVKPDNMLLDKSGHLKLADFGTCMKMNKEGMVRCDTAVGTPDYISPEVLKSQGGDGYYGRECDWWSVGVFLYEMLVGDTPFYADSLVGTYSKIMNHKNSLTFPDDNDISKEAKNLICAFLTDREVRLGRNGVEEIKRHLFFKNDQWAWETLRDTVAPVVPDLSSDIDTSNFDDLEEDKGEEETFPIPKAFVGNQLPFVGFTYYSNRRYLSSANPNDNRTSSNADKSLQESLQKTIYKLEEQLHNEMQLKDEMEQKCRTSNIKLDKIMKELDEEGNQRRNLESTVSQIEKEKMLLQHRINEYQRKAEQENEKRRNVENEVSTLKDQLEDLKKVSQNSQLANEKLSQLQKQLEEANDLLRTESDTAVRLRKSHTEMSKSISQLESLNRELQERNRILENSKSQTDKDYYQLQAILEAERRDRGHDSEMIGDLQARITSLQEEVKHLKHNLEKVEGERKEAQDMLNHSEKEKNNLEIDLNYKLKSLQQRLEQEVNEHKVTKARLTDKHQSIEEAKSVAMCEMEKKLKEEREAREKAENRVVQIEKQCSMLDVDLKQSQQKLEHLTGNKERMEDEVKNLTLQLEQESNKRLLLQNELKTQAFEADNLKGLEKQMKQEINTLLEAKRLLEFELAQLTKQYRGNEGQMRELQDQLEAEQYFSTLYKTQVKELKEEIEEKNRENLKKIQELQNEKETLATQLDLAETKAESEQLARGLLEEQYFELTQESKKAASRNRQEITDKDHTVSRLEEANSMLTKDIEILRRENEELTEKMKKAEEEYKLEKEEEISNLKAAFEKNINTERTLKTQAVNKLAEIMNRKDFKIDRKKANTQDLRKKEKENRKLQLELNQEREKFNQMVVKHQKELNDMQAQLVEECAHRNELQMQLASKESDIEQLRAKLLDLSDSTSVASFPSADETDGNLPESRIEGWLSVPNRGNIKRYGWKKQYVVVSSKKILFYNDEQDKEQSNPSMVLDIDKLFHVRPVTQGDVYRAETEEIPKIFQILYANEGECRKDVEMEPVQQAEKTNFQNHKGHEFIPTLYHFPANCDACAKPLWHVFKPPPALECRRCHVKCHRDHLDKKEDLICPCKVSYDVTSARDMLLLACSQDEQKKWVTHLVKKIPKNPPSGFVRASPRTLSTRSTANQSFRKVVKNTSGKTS
Sequence of Tyrosine-protein kinase ITK/TSK (Q08881 whole entry): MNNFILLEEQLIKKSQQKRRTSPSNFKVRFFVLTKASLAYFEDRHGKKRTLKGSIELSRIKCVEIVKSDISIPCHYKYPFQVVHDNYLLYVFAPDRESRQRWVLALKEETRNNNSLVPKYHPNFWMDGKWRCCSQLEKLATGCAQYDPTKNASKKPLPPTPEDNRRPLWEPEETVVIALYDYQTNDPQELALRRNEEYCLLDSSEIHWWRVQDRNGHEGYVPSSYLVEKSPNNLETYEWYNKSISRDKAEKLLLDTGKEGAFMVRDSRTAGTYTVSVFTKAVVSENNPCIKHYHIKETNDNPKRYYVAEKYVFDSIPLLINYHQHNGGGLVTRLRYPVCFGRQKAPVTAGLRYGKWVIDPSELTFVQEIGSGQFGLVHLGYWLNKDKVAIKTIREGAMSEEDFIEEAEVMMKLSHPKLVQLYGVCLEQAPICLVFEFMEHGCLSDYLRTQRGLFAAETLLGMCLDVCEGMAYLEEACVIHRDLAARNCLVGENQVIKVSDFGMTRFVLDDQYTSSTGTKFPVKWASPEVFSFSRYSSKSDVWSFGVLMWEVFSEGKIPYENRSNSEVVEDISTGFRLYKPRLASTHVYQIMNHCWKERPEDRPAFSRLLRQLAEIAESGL
Sequence of Phosphatidylinositol 5-phosphate 4-kinase type-2 alpha (P48426 whole entry): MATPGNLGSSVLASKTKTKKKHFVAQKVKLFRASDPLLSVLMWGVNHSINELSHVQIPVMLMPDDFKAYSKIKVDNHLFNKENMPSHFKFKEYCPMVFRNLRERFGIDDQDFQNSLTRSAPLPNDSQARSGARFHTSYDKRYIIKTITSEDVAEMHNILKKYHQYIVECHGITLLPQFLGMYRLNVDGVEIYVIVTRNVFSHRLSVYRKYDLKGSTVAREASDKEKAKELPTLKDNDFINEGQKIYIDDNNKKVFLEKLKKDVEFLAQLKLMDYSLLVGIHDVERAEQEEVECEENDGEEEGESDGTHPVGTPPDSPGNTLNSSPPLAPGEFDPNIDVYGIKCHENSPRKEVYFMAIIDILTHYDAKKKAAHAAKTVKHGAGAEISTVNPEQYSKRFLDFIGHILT
Sequence of Glycogen synthase kinase-3 beta (P49841 whole entry): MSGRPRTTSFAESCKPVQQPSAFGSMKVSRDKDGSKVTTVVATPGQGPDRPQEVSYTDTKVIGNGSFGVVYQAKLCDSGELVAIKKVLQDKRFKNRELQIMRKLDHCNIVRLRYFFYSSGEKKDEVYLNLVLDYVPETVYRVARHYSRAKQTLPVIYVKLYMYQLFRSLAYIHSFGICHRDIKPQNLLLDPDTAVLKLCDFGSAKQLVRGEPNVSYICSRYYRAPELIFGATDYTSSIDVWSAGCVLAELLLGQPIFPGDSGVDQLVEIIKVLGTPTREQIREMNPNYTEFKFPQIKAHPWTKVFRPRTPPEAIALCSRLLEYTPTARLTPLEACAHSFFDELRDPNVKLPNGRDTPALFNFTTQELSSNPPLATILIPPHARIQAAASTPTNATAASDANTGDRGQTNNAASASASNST

Question: What does the source list for `COc1ncc(-c2cc3c(c(NC(=O)CN4CCOCC4)c2)COC3)cc1NS(C)(=O)=O`?
Answer: IC50 [1]: 0.158 µM; concentration at 1 h [2]: 190 nM; IC50 [3]: > 10 µM; half-life [4]: 10.6 h; IC50 [5]: > 10 µM; IC50 (Sphingosine kinase 2): > 10 µM; AUC [6]: 673 ng·h/mL; pIC50(app) [7]: 5.6; IC50 [8]: > 10 µM; IC50 [9]: > 10 µM; IC50 [10]: > 10 µM; IC50 [11]: > 10 µM; IC50 [12]: > 10 µM; IC50 [13]: > 10 µM; IC50 [14]: > 10 µM; IC50 [15]: > 10 µM; IC50 (Sphingosine kinase 1): > 10 µM; IC50 [16]: > 10 µM; half-life [17]: 6.8 h; IC50 [18]: 0.158 to 0.251 µM and 0.25 µM; IC50 [19]: > 10 µM; IC50 [20]: > 10 µM; IC50 [21]: > 10 µM; IC50 (Choline kinase alpha): > 10 µM; Drug uptake(free) [22]: 0.089 µM; IC50 [23]: > 10 µM; IC50 [24]: > 10 µM; Drug uptake(free) [25]: 0.22 µM
